Calls of active or inactive are those of the source. The calls are words filed in the database; no cut-off is given here.
Tests used:
D(2) dopamine receptor [1] = target: T1, D(2) dopamine receptor (Homo sapiens, UniProt P14416); experiment: Adenylate cyclase assay carried out in LTK cells transfected with human Dopamine receptor D2; type: cell-based
D(2) dopamine receptor [2] = target: T1, D(2) dopamine receptor; experiment: Intrinsic activity relative to dopamine for human Dopamine receptor D2 at 10 uM
Summary of the method: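 Adenylate cyclase functional assay in LTK cells transfected with the human D2 receptor. […] Values are mean ± SEM over the stated number of experiments.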

D(2) dopamine receptor [3] = target: T1, D(2) dopamine receptor; experiment: Binding affinity against cloned human Dopamine receptor D2 using [3H]spiperone as radioligand transfected in LTK cells
D(1A) dopamine receptor [4] = target: T2, D(1A) dopamine receptor (Homo sapiens, UniProt P21728); experiment: Binding affinity against cloned human Dopamine receptor D1 using [125I]-SCH 23982 as radioligand transfected in HEK cells; type: cell-based, HEK293
T2 sequence (P21728 whole entry): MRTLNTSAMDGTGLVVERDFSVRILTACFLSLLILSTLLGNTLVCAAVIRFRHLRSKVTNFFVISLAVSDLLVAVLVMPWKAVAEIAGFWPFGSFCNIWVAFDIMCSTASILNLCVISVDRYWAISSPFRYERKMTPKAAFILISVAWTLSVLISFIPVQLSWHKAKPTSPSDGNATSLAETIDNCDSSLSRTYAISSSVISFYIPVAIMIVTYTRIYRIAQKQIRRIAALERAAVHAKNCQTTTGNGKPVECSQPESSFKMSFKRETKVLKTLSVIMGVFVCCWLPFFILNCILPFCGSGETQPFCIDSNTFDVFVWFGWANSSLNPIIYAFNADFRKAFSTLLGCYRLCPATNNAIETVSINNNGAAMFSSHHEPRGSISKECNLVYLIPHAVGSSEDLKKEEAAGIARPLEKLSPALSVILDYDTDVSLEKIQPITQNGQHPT

D(1A) dopamine receptor [5] = target: T2, D(1A) dopamine receptor; experiment: Adenylate cyclase assay carried out in LTK cells transfected with human Dopamine receptor D1; type: cell-based
Rattus norvegicus = experiment: Ability to produce robust rotation in the lesioned rat after subcutaneous administration; type: functional; conditions: sc
D(2) dopamine receptor [6] = target: T1, D(2) dopamine receptor
[7] = target: T3, 5-hydroxytryptamine receptor 2C (Rattus norvegicus, UniProt P08909); experiment: Binding affinity against serotonergic 5-HT1c receptor
T3 sequence (P08909 whole entry): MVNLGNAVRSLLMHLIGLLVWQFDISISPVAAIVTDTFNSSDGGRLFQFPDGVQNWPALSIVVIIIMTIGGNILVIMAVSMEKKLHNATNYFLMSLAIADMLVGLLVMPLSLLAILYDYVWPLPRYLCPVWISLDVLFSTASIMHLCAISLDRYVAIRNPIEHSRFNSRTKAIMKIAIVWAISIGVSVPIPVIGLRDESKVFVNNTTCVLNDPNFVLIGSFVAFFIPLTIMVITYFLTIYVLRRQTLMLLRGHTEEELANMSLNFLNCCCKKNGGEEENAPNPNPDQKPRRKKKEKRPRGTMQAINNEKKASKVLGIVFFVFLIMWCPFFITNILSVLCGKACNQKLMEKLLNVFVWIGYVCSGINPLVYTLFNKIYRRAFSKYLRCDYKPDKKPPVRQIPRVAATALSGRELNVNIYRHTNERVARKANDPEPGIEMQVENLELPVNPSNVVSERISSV

[8] = target: 5-hydroxytryptamine receptor 2A (Bos taurus, UniProt Q75Z89); experiment: Binding affinity against serotonergic 5-HT2 receptor
Sequence of 5-hydroxytryptamine receptor 2A (Q75Z89 whole entry): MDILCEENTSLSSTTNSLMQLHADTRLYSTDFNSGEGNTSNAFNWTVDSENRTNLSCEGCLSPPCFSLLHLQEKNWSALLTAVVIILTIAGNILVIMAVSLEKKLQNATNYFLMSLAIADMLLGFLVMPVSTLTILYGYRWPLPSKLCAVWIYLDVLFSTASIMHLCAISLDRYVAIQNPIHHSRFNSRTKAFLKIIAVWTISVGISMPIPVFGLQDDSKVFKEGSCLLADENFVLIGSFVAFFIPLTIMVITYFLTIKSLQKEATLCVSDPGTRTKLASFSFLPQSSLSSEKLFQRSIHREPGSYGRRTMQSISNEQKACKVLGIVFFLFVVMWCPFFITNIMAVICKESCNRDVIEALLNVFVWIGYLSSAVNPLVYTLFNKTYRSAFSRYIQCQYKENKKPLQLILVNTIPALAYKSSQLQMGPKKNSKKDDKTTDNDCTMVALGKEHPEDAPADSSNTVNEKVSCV

[9] = target: T4, 5-hydroxytryptamine receptor 1A (Mus musculus, UniProt Q64264); experiment: Binding affinity against serotonergic 5-HT1a receptor
T4 sequence (Q64264 whole entry): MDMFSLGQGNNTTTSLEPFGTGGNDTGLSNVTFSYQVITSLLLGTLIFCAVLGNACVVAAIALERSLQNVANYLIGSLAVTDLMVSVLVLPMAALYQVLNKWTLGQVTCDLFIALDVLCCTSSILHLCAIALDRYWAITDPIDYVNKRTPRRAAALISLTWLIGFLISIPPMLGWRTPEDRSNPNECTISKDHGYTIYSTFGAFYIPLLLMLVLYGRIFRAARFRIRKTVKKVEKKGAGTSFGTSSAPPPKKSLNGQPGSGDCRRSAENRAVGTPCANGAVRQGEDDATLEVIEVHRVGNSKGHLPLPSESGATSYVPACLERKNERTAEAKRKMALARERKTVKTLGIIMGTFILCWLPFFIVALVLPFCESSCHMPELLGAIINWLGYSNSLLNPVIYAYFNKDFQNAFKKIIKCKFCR

[10] = target: Beta-2 adrenergic receptor (Homo sapiens, UniProt P07550); experiment: Binding affinity against Beta-2 adrenergic receptor
Sequence of Beta-2 adrenergic receptor (P07550 whole entry): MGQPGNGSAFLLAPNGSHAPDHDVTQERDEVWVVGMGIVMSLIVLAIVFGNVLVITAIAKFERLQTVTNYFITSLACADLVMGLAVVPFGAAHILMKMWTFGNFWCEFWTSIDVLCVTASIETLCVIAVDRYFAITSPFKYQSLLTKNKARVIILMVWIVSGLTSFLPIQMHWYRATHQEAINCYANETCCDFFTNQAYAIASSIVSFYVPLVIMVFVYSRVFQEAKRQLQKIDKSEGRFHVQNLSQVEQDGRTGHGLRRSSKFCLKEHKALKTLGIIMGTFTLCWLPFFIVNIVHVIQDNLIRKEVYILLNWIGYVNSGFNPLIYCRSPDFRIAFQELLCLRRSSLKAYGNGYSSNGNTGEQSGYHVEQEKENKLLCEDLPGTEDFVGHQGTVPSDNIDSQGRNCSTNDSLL

[11] = target: Beta-1 adrenergic receptor (Homo sapiens, UniProt P08588); experiment: Binding affinity against Beta-1 adrenergic receptor
Sequence of Beta-1 adrenergic receptor (P08588 whole entry): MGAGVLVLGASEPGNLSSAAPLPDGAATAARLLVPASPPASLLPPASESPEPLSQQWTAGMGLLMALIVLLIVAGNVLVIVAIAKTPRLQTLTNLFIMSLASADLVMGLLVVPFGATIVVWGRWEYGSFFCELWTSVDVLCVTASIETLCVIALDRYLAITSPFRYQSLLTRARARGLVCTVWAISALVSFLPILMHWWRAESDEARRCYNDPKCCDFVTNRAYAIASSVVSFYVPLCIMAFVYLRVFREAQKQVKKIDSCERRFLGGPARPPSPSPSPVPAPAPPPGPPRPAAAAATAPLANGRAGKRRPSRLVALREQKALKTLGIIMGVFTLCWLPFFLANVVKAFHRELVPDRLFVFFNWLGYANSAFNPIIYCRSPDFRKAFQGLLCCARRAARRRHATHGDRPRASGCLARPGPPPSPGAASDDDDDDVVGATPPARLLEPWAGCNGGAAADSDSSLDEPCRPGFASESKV

T1 sequence (P14416 whole entry): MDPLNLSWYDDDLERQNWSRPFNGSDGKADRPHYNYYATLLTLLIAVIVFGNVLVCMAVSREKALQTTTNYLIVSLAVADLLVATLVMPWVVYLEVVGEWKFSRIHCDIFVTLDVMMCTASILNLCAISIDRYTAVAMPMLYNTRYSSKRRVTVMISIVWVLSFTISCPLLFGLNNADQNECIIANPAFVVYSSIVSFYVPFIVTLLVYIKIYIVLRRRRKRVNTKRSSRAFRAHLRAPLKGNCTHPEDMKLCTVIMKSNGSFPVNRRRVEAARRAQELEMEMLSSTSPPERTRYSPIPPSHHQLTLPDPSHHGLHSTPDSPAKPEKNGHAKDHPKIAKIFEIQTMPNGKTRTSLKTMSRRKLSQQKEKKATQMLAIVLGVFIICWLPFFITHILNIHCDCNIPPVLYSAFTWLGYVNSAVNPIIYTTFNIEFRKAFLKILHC

| Structure (SMILES) | EC50 (D(2) dopamine receptor [1]) [µM] | IA (D(2) dopamine receptor [2]) [%] | Ki (D(2) dopamine receptor [3]) [µM] | Ki (D(1A) dopamine receptor [4]) [µM] | EC50 (D(1A) dopamine receptor [5]) [µM] | ED50 (Rattus norvegicus) [µmol/kg] | other results |
| --- | --- | --- | --- | --- | --- | --- | --- |
| NC[C@@H]1O[C@H](C23CC4CC(CC(C4)C2)C3)Cc2c1ccc(O)c2O | > 4 | 18 | 1.55 | – | – | – | – |
| CCCc1cc2c(s1)CN[C@H]1CCc3cc(O)c(O)cc3[C@H]21 | > 10 | 3 | 4.02 | 3.05 | 1.7 | – | – |
| Oc1cc2c(cc1O)[C@@H](c1ccccc1)CNCC2 [(R)-SKF-38393] | – | – | – | – | – | 0.02 | IA (D(2) dopamine receptor [6]): inactive |
| CCCc1cc2c(s1)CN[C@@H]1CCc3cc(O)c(O)cc3[C@@H]21 [A-86929] | 3.9 | – | 0.71 | 0.049 | 0.009 | – | – |
| Oc1cc2c(cc1O)[C@H]1c3ccccc3CN[C@@H]1CC2 [DIHYDREXIDINE] | – | – | – | – | – | 0.04 | Ki [7]: 2.4 µM; Ki [8]: > 3 µM; Ki [9]: > 3 µM; Ki [10]: 1.2 µM; Ki [11]: 1.5 µM |
